The test system of experiment [1] is BaF3. Put plainly: Cytotoxicity against mouse BA/F3 cells transfected with […] at 1 uM after 24 hrs by plate reader analysis. In kind it is functional, cell-based.
Experiment [2] has as its system MV4-11. Put plainly: Cytotoxicity against human MV4-11 cells after 24 hrs by plate reader analysis. In kind it is functional, cell-based. The following applies: MV4-11, 24 h. The method, boiled down:
(§1)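 Cells in RPMI 1640 with 10% FBS at 37 °C and 5% CO2 were seeded at 100,000 cells/ml. They were treated for 24 h at 8 concentrations (50–6400 nM), each in triplicate, with DMSO as negative control. Viable cells were measured by ATP-lite luminescence, and EC50 was taken from dose–response curves.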

For experiment [3], the system named is MOLM-13. Put plainly: Cytotoxicity against human MOLM13 cells after 24 hrs by plate reader analysis. The settings on record: MOLM-13, 24 h. In kind it is functional, cell-based. The method, boiled down: as §1
Experiment [4] addresses Proto-oncogene tyrosine-protein kinase ROS (Homo sapiens) (UniProt P08922). Put plainly: Inhibition of ROS1 (unknown origin) transfected in mouse Ba/F3 cells up to 1 uM. The settings on record: BaF3. In kind it is cell-based.
Experiment [5] concerns the target Tyrosine-protein kinase ABL2 (Homo sapiens) (UniProt P42684). Put plainly: Inhibition of ABL2 (unknown origin) transfected in mouse Ba/F3 cells up to 1 uM. The experiment is classed as cell-based. The following applies: BaF3.
Experiment [6] has as its target T1, Tyrosine-protein kinase receptor TYRO3 (Homo sapiens) (UniProt Q06418).
T1 sequence (whole entry): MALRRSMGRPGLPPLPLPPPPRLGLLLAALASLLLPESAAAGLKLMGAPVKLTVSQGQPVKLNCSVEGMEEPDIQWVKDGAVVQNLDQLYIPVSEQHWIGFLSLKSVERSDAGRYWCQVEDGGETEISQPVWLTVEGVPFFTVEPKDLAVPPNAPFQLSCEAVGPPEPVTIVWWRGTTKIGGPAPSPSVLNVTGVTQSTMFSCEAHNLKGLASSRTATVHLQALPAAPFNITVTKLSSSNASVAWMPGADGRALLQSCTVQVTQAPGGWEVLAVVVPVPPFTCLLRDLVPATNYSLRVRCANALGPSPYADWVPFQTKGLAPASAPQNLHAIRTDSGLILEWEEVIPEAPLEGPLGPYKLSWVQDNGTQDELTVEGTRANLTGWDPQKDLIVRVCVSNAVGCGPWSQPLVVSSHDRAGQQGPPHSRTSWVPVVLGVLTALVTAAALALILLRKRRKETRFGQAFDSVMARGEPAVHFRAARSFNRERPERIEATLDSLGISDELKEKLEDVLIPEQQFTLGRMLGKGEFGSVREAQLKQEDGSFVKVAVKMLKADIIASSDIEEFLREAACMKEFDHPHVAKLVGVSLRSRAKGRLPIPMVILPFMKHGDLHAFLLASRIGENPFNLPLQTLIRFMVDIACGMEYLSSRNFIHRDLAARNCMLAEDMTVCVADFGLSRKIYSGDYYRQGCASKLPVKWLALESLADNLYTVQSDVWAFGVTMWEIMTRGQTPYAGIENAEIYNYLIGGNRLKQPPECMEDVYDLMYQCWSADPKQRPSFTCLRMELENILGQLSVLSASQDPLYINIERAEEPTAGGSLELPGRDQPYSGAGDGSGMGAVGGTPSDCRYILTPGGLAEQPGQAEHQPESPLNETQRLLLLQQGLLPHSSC
Put plainly: Inhibition of TYRO3 (unknown origin) transfected in mouse Ba/F3 cells at 5 uM after 24 hrs. In kind it is cell-based. The settings on record: BaF3.

The target of experiment [7] is Tyrosine-protein kinase SYK (Homo sapiens) (UniProt P43405). Put plainly: Inhibition of SYK (unknown origin) transfected in mouse Ba/F3 cells at 5 uM after 24 hrs. In kind it is cell-based. The settings on record: BaF3.
Experiment [8] has as its target Proto-oncogene tyrosine-protein kinase Src (Homo sapiens) (UniProt P12931). Put plainly: Inhibition of SRC (unknown origin) transfected in mouse Ba/F3 cells at 5 uM after 24 hrs. In kind it is cell-based. The settings on record: BaF3.
For experiment [9], the target named is Proto-oncogene tyrosine-protein kinase ROS (Homo sapiens) (UniProt P08922). Put plainly: Inhibition of ROS1 (unknown origin) transfected in mouse Ba/F3 cells at 5 uM after 24 hrs. In kind it is cell-based. The settings on record: BaF3.
Chain of Proto-oncogene tyrosine-protein kinase ROS (Homo sapiens) (P08922 whole entry): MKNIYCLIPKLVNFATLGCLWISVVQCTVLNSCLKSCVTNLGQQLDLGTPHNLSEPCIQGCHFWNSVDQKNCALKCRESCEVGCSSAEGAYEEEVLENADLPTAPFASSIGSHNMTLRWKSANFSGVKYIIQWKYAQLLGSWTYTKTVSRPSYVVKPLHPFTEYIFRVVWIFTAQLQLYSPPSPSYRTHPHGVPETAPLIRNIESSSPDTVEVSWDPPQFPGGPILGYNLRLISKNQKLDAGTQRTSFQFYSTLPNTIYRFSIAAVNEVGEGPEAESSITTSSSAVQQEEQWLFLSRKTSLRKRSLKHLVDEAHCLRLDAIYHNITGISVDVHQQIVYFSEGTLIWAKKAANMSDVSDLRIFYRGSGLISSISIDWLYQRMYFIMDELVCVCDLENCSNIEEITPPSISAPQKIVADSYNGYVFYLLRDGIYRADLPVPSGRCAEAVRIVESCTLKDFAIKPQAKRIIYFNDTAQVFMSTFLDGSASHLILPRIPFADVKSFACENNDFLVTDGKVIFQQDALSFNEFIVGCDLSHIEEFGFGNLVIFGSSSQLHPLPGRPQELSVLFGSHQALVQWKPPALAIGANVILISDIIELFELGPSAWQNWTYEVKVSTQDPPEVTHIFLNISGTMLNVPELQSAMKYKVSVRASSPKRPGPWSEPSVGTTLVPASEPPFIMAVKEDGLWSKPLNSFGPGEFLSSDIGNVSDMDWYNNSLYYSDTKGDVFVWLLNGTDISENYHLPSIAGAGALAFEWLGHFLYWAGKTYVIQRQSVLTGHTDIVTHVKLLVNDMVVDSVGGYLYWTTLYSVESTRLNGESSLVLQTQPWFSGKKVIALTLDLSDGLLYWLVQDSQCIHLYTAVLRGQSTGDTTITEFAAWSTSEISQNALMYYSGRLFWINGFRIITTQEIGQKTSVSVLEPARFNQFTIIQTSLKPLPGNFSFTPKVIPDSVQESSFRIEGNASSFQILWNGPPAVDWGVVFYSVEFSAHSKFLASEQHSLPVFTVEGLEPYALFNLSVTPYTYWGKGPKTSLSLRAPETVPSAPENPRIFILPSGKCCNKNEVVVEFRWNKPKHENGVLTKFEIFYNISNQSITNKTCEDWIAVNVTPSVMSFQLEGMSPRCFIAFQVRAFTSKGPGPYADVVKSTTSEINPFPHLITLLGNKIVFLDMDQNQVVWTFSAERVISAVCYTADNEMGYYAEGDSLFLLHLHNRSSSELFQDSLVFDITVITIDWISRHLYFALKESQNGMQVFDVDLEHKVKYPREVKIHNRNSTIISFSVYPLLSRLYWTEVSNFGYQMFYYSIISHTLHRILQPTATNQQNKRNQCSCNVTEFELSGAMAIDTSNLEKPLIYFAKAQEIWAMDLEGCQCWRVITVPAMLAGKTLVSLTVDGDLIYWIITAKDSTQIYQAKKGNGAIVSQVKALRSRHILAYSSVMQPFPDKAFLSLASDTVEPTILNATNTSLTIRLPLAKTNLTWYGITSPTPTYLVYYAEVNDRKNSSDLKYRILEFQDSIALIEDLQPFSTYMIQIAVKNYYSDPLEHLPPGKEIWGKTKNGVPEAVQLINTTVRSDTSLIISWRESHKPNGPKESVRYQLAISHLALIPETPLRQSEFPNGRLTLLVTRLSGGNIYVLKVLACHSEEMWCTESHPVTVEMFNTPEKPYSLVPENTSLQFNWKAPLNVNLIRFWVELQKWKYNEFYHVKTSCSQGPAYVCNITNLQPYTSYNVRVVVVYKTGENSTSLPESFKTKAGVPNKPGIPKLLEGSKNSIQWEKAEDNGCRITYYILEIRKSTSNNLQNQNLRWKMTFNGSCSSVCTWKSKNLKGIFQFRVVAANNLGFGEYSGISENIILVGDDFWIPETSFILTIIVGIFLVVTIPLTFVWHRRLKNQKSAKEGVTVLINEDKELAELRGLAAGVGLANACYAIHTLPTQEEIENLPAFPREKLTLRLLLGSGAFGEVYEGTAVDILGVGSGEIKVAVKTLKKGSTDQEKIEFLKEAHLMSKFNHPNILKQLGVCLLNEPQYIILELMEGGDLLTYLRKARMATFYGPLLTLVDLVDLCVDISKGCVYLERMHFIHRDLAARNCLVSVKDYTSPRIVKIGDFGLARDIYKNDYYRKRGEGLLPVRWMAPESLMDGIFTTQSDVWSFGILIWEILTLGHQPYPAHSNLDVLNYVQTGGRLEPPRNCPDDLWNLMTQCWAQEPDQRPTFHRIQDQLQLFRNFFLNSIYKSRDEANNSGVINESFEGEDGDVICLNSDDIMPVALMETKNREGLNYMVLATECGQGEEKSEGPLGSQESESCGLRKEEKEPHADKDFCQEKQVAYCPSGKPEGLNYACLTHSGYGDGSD
For experiment [10], the target named is Leukocyte tyrosine kinase receptor (Homo sapiens) (UniProt P29376). Put plainly: Inhibition of LTK (unknown origin) transfected in mouse Ba/F3 cells at 5 uM after 24 hrs. In kind it is cell-based. The following applies: BaF3.
Experiment [11] concerns the target Insulin-like growth factor 1 receptor (Homo sapiens) (UniProt P08069). Put plainly: Inhibition of IGF1R (unknown origin) transfected in mouse Ba/F3 cells at 5 uM after 24 hrs. The experiment is classed as cell-based. The following applies: BaF3. The method, boiled down: (§2)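 Kinase specificity panel: each Ba/F3 line transformed with one of 24 tyrosine kinases depends on that kinase to grow. Cells were given compound at 1 or 5 µM for 24 h, with DMSO as comparator. Percentage growth was read by ATP-lite luminescence and reported as mean ± SEM.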

Experiment [12] concerns the target Vascular endothelial growth factor receptor 3 (Homo sapiens) (UniProt P35916). Put plainly: Inhibition of FLT4 (unknown origin) transfected in mouse Ba/F3 cells at 5 uM after 24 hrs. The experiment is classed as cell-based. The settings on record: BaF3. The method, boiled down:
as §2

Experiment [13] deals with Ephrin type-A receptor 7 (Homo sapiens) (UniProt Q15375). Put plainly: Inhibition of EPHA7 (unknown origin) transfected in mouse Ba/F3 cells at 5 uM after 24 hrs. The experiment is classed as cell-based. The settings on record: BaF3. In a few lines:
as §2

For experiment [14], the target named is Ephrin type-A receptor 2 (Homo sapiens) (UniProt P29317). Put plainly: Inhibition of EPHA2 (unknown origin) transfected in mouse Ba/F3 cells at 5 uM after 24 hrs. The experiment is classed as cell-based. The settings on record: BaF3. In a few lines: as §2
In experiment [15] the target is Tyrosine-protein kinase ABL2 (Homo sapiens) (UniProt P42684). Put plainly: Inhibition of ABL2 (unknown origin) transfected in mouse Ba/F3 cells at 5 uM after 24 hrs. In kind it is cell-based. The settings on record: BaF3. In a few lines: as §2
Chain of Tyrosine-protein kinase ABL2 (Homo sapiens) (P42684 whole entry): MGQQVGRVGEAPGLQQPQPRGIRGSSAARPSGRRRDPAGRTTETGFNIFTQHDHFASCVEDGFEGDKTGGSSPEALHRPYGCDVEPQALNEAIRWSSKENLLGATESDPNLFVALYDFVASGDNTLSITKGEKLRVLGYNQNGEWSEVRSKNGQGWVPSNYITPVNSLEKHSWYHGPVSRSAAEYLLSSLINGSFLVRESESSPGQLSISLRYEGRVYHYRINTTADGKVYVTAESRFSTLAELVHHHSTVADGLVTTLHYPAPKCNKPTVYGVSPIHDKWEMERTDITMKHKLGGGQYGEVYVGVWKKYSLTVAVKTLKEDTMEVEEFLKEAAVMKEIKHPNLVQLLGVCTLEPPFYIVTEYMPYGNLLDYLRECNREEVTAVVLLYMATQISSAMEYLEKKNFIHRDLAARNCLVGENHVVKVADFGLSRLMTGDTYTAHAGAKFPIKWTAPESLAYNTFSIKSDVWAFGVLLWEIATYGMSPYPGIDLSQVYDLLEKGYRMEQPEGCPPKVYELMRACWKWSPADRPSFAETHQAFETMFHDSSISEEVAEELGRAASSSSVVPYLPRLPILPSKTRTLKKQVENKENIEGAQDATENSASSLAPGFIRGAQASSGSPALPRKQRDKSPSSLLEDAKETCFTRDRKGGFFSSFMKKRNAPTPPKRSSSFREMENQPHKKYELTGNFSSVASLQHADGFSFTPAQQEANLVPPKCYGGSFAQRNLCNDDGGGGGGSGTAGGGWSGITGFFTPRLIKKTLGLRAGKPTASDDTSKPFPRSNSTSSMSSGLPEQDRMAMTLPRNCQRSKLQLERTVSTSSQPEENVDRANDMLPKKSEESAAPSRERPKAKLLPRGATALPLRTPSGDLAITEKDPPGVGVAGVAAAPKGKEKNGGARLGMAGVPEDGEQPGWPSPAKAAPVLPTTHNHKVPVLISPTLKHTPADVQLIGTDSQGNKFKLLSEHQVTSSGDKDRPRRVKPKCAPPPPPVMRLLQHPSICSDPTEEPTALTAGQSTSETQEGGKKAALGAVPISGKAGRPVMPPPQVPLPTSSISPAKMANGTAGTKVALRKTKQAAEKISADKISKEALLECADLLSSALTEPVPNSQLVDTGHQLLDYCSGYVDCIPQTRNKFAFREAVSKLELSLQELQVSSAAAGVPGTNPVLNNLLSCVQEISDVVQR

Active and inactive are the calls of the source. No cut-off for these calls is given here.

Chain of Proto-oncogene tyrosine-protein kinase Src (Homo sapiens) (P12931 2-536 limits assumed): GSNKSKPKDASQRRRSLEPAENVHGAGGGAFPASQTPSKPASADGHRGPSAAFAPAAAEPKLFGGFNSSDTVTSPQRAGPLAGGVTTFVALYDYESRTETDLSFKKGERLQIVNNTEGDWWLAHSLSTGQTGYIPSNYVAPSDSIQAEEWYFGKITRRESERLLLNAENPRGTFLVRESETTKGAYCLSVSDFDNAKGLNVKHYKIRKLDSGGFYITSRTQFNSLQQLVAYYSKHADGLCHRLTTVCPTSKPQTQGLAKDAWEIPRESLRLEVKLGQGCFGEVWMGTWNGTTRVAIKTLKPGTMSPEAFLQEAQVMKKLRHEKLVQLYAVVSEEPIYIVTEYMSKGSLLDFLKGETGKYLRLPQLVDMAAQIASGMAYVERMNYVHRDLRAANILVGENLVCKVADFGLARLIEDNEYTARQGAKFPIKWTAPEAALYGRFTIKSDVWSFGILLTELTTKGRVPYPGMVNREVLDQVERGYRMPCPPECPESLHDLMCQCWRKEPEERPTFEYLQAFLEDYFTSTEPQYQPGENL
Chain of Ephrin type-A receptor 7 (Homo sapiens) (Q15375 28-998 limits assumed): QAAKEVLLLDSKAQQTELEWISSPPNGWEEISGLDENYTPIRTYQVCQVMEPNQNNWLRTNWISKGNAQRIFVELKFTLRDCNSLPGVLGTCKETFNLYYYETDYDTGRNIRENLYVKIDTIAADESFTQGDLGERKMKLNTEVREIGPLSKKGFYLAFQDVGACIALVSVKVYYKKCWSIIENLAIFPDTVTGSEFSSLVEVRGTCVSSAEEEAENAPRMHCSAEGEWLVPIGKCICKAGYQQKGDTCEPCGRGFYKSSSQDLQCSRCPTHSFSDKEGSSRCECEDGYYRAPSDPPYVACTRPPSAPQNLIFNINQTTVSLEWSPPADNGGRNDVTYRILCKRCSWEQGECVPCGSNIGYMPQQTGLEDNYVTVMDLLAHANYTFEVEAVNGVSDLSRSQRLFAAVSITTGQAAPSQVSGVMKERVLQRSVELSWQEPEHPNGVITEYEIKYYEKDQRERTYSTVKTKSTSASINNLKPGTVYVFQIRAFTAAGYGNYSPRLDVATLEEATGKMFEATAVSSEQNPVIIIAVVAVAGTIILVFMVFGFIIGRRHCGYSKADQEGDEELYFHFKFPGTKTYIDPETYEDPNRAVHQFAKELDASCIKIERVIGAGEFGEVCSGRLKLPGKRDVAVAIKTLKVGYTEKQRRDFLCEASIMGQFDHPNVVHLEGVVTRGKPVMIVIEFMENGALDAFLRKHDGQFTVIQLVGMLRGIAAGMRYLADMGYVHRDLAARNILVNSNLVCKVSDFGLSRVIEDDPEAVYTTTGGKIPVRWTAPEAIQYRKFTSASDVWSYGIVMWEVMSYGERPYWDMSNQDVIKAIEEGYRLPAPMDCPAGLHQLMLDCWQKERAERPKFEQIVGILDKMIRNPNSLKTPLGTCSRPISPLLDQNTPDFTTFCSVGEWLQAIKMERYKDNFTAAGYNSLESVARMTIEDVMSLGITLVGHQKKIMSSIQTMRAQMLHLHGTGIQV

Take `COc1ccc(C(=O)Nc2cc(-c3ccccc3)[nH]n2)cc1`: the outcome in experiment [1] was Active. For the same compound, the EC50 was 142 nM in experiment [2] and 292 nM in experiment [3].
For `Fc1ccc(-c2n[nH]cc2-c2ccncc2)cc1Cl`, the inhibition result in [4], in experiment [5], in experiment [6], in experiment [7], in experiment [10] and in [11] was “inactive” each time. For the same compound, the inhibition entry in [12], in experiment [13] and in experiment [14] was “inactive” each time. The inhibition entry in experiment [8], in experiment [9] and in [15] was “Active” each time.
As to `Cc1ccc(-n2cnc3cc(Nc4nnc(C)c5ccccc45)ccc32)cc1`, the inhibition result in experiment [6], in experiment [7], in experiment [8], in experiment [9], in experiment [10] and in [11] was “inactive” each time. In addition, the inhibition result in [12], in experiment [13], in [14] and in experiment [15] was “inactive” throughout. Besides, the result in [1] was Active.

The term EC50 denotes the concentration that produces a half-maximal response. A lower EC50 goes with a more potent agent.

The values above are taken from ChEMBL document CHEMBL2390926, “Identification of novel FLT3 kinase inhibitors” (Eur J Med Chem, 2013).
